What was measured:
Format in all cases: ADME
[1] = biological target: T1, Solute carrier family 15 member 1 (Rattus norvegicus, UniProt P51574); test: Drug uptake in Pichia pastoris GS115 expressing rat recombinant PEPT1 at 5 uM after 30s by dual-channel liquid scintillation counting analysis in presence of acyclovir relative to control; conditions: in vivo, 0.5 min
T1 sequence (P51574 whole entry): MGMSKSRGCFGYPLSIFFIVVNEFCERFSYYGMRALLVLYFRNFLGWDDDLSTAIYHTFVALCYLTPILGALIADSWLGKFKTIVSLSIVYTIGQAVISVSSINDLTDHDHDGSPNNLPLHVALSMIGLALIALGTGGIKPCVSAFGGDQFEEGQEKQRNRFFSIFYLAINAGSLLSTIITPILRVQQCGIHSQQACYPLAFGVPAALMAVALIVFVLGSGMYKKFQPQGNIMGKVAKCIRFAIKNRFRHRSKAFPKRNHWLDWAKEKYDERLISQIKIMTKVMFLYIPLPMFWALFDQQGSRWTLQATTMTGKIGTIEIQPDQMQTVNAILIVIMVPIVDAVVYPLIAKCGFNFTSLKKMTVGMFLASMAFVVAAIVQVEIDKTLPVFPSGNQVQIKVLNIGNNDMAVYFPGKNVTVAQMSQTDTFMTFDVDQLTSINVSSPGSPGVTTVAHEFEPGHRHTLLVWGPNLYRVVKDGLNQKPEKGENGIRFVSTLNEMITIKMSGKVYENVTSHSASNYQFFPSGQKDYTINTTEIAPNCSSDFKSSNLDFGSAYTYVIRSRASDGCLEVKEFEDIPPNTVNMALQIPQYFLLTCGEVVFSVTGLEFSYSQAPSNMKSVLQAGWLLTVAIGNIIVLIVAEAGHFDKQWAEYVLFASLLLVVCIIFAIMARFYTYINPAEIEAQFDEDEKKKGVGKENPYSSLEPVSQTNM
Method in brief: (§1)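 [3H]GlySar 5.0 µM final, 30-s uptake at 24°C in 100 mM potassium phosphate pH 6.5, with or without a potential inhibitor at 10 mM. Cells are methanol-induced transformants. Values are vector-subtracted and expressed as percent of buffer control. Mean ± SE (n=3). ANOVA with Dunnett's test.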

[2] = biological target: T1, Solute carrier family 15 member 1; test: Drug uptake in Pichia pastoris GS115 expressing rat recombinant PEPT1 at 5 uM after 30s by dual-channel liquid scintillation counting analysis in presence of valacyclovir relative to control; conditions: 0.5 min
Method in brief: (§2)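 Rat PEPT1 (pPIC3.5K-rPept1) in GS115 His+Mut+ transformant, methanol-induced 20-24 hr in BMMY at 30°C, washed into 100 mM potassium phosphate pH 6.5. [3H]GlySar final 5.0 µM with inhibitor at 10 mM, 30 sec at 24°C. Counts taken by liquid scintillation after 24 hr standing. Values are vector-subtracted and given as % of buffer control. Mean ± SE, n=3.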

[3] = biological target: T2, Solute carrier family 15 member 1 (Homo sapiens, UniProt P46059); test: Drug uptake in Pichia pastoris GS115 expressing human recombinant PEPT1 at 5 uM after 30s by dual-channel liquid scintillation counting analysis in presence of GlyPro relative to control; conditions: 0.5 min; method in brief: as §1
T2 sequence (P46059 whole entry): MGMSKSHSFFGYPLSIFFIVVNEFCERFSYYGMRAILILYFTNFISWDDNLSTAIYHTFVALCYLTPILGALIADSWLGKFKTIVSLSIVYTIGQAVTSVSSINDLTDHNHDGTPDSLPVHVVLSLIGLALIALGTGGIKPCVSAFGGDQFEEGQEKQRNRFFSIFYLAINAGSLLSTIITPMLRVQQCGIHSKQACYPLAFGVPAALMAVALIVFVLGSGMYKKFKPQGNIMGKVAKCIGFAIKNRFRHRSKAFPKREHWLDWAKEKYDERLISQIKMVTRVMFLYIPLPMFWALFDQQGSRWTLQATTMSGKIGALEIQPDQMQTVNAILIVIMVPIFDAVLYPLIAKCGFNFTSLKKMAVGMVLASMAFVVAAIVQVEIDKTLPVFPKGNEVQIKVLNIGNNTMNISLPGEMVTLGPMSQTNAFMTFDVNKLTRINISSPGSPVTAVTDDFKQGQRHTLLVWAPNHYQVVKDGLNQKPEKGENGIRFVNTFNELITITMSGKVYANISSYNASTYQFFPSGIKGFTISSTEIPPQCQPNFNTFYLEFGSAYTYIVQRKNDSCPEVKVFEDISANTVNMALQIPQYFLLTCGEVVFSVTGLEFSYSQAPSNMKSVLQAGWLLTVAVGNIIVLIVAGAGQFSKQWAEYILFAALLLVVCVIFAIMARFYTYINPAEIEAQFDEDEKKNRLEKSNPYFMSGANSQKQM

[4] = biological target: T2, Solute carrier family 15 member 1; test: Drug uptake in Pichia pastoris GS115 expressing human recombinant PEPT1 at 5 uM after 30s by dual-channel liquid scintillation counting analysis in presence of acyclovir relative to control; conditions: 0.5 min; method in brief: as §1
[5] = biological target: T2, Solute carrier family 15 member 1; test: Activity at human recombinant PEPT1 expressed in Pichia pastoris GS115 assessed as non-saturable rate constant after 30s by dual-channel liquid scintillation counting analysis
Method in brief: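 [3H]GlySar concentration series 0.005-10 mM, 30-s uptake at 24°C in 100 mM potassium phosphate pH 6.5. Cells come from His+Mut+ GS115 transformants induced 20-24 h in methanol medium. Uptake is normalised to OD600. Data are fitted to Michaelis-Menten plus a first-order nonsaturable term (Kd), weighting unity. Parameters are mean ± SE (n=9).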

[6] = biological target: T1, Solute carrier family 15 member 1; test: Drug uptake in Pichia pastoris GS115 expressing rat recombinant PEPT1 at 5 uM after 30s by dual-channel liquid scintillation counting analysis in presence of cefazolin relative to control; conditions: 0.5 min; method in brief: as §2

Drug uptake [1]: 109% | Drug uptake [2]: 5.5% | Drug uptake [3]: 3.9% | Drug uptake [4]: 114% | Kd [5]: 2.21 uL/OD/min | Drug uptake [6]: 93.7%
Compound: [3H]C(C(=O)O)N(C)C(=O)CN (stereo unspecified)

— ChEMBL document CHEMBL3526053, “Species-dependent uptake of glycylsarcosine but not oseltamivir in Pichia pastoris expressing the rat, mouse, and human intestinal peptide transporter PEPT1” (Drug Metab Dispos, 2012)
